For 15 compounds, ED50 results are on record in ChEMBL document CHEMBL1121633, “Neuroleptic 4-aryltetrahydropyrrolo[3,4-b]indoles” (1980).

Experiment [1] has as its system Rattus norvegicus. In words: Antipsychotic activity was assessed by ability to antagonize the stereotypy induced in rats by d-amphetamine (5 mg/kg, ip) after 5 h. Type of experiment: functional. The essentials:
(§1)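 Rats were housed singly in covered plastic compartments and briefly acclimated. Groups of five received compound ip at doses spaced 0.5 log unit (e.g., 1, 3.2, 10, 32 mg/kg). d-Amphetamine sulfate 5 mg/kg ip was given 1, 5 or 24 h later. One hour after each challenge, at peak amphetamine effect, each rat's most characteristic behavior was rated on a six-point scale.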

The test system of experiment [2] is Rattus norvegicus. Description: Antipsychotic activity was assessed by ability to antagonize the stereotypy induced in rats by d-amphetamine (5 mg/kg, ip) after 1 h. It is filed as functional. The method, boiled down: as §1
The test system of experiment [3] is Rattus norvegicus. Description: Antipsychotic activity was assessed by ability to antagonize the stereotypy induced in rats by d-amphetamine (5 mg / kg, ip) after 5 h. It is filed as functional. The method, boiled down: as §1
The test system of experiment [4] is Rattus norvegicus. In words: Antipsychotic activity was assessed by ability to antagonize the stereotypy induced in rats by d-amphetamine (5 mg / kg, ip) after 1 h. It is filed as functional. The essentials: as §1
In experiment [5] the test system is Rattus norvegicus. In words: Antipsychotic activity was assessed by ability to antagonize the stereotypy induced in rats by d-amphetamine (5 mg/kg, ip) after 24 h. It is filed as functional. The essentials: as §1
The subject of experiment [6] is Rattus norvegicus. In words: Antipsychotic activity was assessed by ability to antagonize the stereotypy induced in rats by d-amphetamine (5 mg / kg, ip) after 5 h; Range is 10-32. It is filed as functional. The essentials: as §1
Experiment [7] has as its system Rattus norvegicus. In words: Antipsychotic activity was assessed by ability to antagonize the stereotypy induced in rats by d-amphetamine (5 mg / kg, ip) after 1 h; Range is 3.2-5.6. It is filed as functional. The essentials:
as §1

Experiment [8] has as its system Rattus norvegicus. Description: Antipsychotic activity was assessed by ability to antagonize the stereotypy induced in rats by d-amphetamine (5 mg/kg, ip) after 1 h; Range is 10-32. Type of experiment: functional. The method, boiled down: as §1
The test system of experiment [9] is Rattus norvegicus. Description: Antipsychotic activity was assessed by ability to antagonize the stereotypy induced in rats by d-amphetamine (5 mg / kg, ip) after 1 h; Range is 0.1-0.32. Type of experiment: functional. The essentials:
as §1

Experiment [10] relates to Rattus norvegicus. In words: Antipsychotic activity was assessed by ability to antagonize the stereotypy induced in rats by d-amphetamine (5 mg / kg, ip) after 5 h; Range is 0.1-0.32. Type of experiment: functional. The essentials: as §1
In experiment [11] the test system is Rattus norvegicus. In words: Antipsychotic activity was assessed by ability to antagonize the stereotypy induced in rats by d-amphetamine (5 mg / kg, ip) after 24 h; Range is 1.0-3.2. Type of experiment: functional. The method, boiled down: as §1
Experiment [12] relates to Rattus norvegicus. In words: Antipsychotic activity was assessed by ability to antagonize the stereotypy induced in rats by d-amphetamine (5 mg / kg, ip) after 24 h; Range is 3.2-10. Type of experiment: functional. The method, boiled down: as §1
For experiment [13], the system named is Rattus norvegicus. Description: Antipsychotic activity was assessed by ability to antagonize the stereotypy induced in rats by d-amphetamine (5 mg / kg, ip) after 5 h; Range is 1.0-3.2. It is filed as functional. The essentials: as §1
Experiment [14] has as its system Rattus norvegicus. In words: Antipsychotic activity was assessed by ability to antagonize the stereotypy induced in rats by d-amphetamine (5 mg / kg, ip) after 1 h; Range is 1.0-3.2. Type of experiment: functional. The method, boiled down: as §1
In experiment [15] the test system is Rattus norvegicus. Description: Antipsychotic activity was assessed by ability to antagonize the stereotypy induced in rats by d-amphetamine (5 mg/kg, ip) after 1 h; Range is 3.2-10. It is filed as functional. The essentials:
as §1

Experiment [16] deals with Rattus norvegicus. Description: Antipsychotic activity was assessed by ability to antagonize the stereotypy induced in rats by d-amphetamine (5 mg/kg, ip) after 5 h; Range is 3.2-10. Type of experiment: functional. The method, boiled down: as §1
The subject of experiment [17] is Rattus norvegicus. In words: Antipsychotic activity was assessed by ability to antagonize the stereotypy induced in rats by d-amphetamine (5 mg / kg, ip) after 1 h; Range is 3.2-10.
In experiment [18] the test system is Rattus norvegicus. In words: Antipsychotic activity was assessed by ability to antagonize the stereotypy induced in rats by d-amphetamine (5 mg / kg, ip) after 24 h. It is filed as functional. The essentials: as §1

In the case of `CCOC(=O)N1Cc2c(n(-c3ccc(F)cc3)c3ccc(F)cc23)C1`, the ED50 in the experiment with Rattus norvegicus [1] and with Rattus norvegicus [2] was more than 32 mg/kg throughout.
Take `Cl.O=C(CCCN1Cc2c(n(-c3ccc(F)cc3)c3ccc(F)cc23)C1)c1ccccc1`: the ED50 in the experiment with Rattus norvegicus [3] and in the experiment on Rattus norvegicus [4] was more than 32 mg/kg throughout.
`Cl.Fc1ccc(-n2c3c(c4cc(F)ccc42)CNC3)cc1`: the values for the ED50 in the experiment with Rattus norvegicus [1], with Rattus norvegicus [5] and in the experiment on Rattus norvegicus [2] were more than 32 mg/kg, 32 mg/kg and more than 32 mg/kg, respectively.
Regarding `Cl.OC(CCCCN1Cc2c(n(-c3ccc(F)cc3)c3ccc(F)cc23)C1)c1ccc(F)cc1` (stereo unspecified), the values for the ED50 in the experiment with Rattus norvegicus [4] and with Rattus norvegicus [6] were more than 32 mg/kg and 10 mg/kg, respectively.
Regarding `CN1Cc2c(n(-c3ccc(F)cc3)c3ccc(F)cc23)C1.Cl`, the ED50 (usually the dose at which the effect has come halfway, by size or by number of responders) with Rattus norvegicus [7] was 3.2 mg/kg; in the experiment on Rattus norvegicus [3], more than 10 mg/kg.
In the case of `Cl.OC(CCCN1Cc2c(n(-c3ccc(F)cc3)c3ccc(F)cc23)C1)c1ccccc1` (stereo unspecified), the ED50 with Rattus norvegicus [1] was more than 10 mg/kg; in the experiment with Rattus norvegicus [5], more than 32 mg/kg; in the experiment with Rattus norvegicus [8], 10 mg/kg.
As for `Cl.Fc1ccc(-n2c3c(c4cc(F)ccc42)CN(CCc2ccccc2)C3)cc1`, the ED50 in the experiment with Rattus norvegicus [3] and with Rattus norvegicus [4] was more than 32 mg/kg in each case.
For `Cl.O=C(CCCCN1Cc2c(n(-c3ccc(F)cc3)c3ccc(F)cc23)C1)c1ccc(F)cc1`, the values for the ED50 with Rattus norvegicus [3] and with Rattus norvegicus [4] were more than 32 mg/kg and 32 mg/kg, respectively.
Regarding `Cl.OC(CCCN1CCc2c(c3cc(F)ccc3n2-c2ccc(F)cc2)C1)c1ccc(F)cc1` (stereo unspecified), the 50% effective dose (ED50) in the experiment on Rattus norvegicus [9] is 0.1 mg/kg; in the experiment on Rattus norvegicus [10], 0.1 mg/kg; in the experiment on Rattus norvegicus [11], 1 mg/kg.
For the compound `CCOC(=O)N1Cc2[nH]c3ccc(F)cc3c2C1.Cl`, the ED50 in the experiment on Rattus norvegicus [3] and with Rattus norvegicus [4] was more than 32 mg/kg throughout.
As for `CCCN1Cc2c(n(-c3ccc(F)cc3)c3ccc(F)cc23)C1.I`, the median effective dose (ED50) in the experiment on Rattus norvegicus [3] and with Rattus norvegicus [4] was more than 32 mg/kg throughout.
Regarding `Cl.OC(CCCN1Cc2c(n(-c3ccc(F)cc3)c3ccc(F)cc23)C1)c1ccc(F)cc1` (stereo unspecified), the ED50 in the experiment with Rattus norvegicus [12] was found to be 3.2 mg/kg; in the experiment with Rattus norvegicus [13] it was 1 mg/kg; with Rattus norvegicus [14] it was 1 mg/kg.
On to `Cl.Fc1ccc(-n2c3c(c4cc(F)ccc42)CN(Cc2ccccc2)C3)cc1`, for which the median effective dose (ED50) with Rattus norvegicus [3] and in the experiment with Rattus norvegicus [4] was more than 32 mg/kg in each case.
Regarding `Cl.O=C(CCCN1Cc2c(n(-c3ccc(F)cc3)c3ccc(F)cc23)C1)c1ccc(F)cc1`, the median effective dose (ED50) was more than 10 mg/kg in the experiment with Rattus norvegicus [5], 3.2 mg/kg in the experiment on Rattus norvegicus [15] and 3.2 mg/kg with Rattus norvegicus [16].
In the case of `CN(C)CCCN1c2ccccc2Sc2ccc(Cl)cc21` [CHLORPROMAZINE], the figures for the ED50 in the experiment on Rattus norvegicus [3], with Rattus norvegicus [17] and with Rattus norvegicus [18] were 17.8 mg/kg, 3.2 mg/kg and 56 mg/kg, respectively.
